Molecules are shown by their SMILES.

Series [1] deals with T1, Xanthine dehydrogenase/oxidase (Bos taurus, UniProt P80457). The experiment in a line: Inhibition of bovine xanthine oxidase at 2 X 10^-5 M. The note with it: cattle; for inhibition (INH): 20 µM. An outline of the steps: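 Bovine xanthine oxidase, diluted 1:300 to give ΔOD292 of 0.09–0.12 per min, starts the reaction in 0.05 M phosphate buffer pH 7.5 with hypoxanthine at 3×10^-5 M plus inhibitor.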

Series [2] addresses T1, Xanthine dehydrogenase/oxidase. The experiment in a line: Inhibition of bovine xanthine oxidase. The note with it: read-out: I50.
A short description of series [3]: Dissociation constant, apparent pKa of the compound. The format is physicochemical.
The nature of series [4]: Association constant, apparent pKa of the compound. The format is physicochemical.

T1 sequence (P80457 whole entry): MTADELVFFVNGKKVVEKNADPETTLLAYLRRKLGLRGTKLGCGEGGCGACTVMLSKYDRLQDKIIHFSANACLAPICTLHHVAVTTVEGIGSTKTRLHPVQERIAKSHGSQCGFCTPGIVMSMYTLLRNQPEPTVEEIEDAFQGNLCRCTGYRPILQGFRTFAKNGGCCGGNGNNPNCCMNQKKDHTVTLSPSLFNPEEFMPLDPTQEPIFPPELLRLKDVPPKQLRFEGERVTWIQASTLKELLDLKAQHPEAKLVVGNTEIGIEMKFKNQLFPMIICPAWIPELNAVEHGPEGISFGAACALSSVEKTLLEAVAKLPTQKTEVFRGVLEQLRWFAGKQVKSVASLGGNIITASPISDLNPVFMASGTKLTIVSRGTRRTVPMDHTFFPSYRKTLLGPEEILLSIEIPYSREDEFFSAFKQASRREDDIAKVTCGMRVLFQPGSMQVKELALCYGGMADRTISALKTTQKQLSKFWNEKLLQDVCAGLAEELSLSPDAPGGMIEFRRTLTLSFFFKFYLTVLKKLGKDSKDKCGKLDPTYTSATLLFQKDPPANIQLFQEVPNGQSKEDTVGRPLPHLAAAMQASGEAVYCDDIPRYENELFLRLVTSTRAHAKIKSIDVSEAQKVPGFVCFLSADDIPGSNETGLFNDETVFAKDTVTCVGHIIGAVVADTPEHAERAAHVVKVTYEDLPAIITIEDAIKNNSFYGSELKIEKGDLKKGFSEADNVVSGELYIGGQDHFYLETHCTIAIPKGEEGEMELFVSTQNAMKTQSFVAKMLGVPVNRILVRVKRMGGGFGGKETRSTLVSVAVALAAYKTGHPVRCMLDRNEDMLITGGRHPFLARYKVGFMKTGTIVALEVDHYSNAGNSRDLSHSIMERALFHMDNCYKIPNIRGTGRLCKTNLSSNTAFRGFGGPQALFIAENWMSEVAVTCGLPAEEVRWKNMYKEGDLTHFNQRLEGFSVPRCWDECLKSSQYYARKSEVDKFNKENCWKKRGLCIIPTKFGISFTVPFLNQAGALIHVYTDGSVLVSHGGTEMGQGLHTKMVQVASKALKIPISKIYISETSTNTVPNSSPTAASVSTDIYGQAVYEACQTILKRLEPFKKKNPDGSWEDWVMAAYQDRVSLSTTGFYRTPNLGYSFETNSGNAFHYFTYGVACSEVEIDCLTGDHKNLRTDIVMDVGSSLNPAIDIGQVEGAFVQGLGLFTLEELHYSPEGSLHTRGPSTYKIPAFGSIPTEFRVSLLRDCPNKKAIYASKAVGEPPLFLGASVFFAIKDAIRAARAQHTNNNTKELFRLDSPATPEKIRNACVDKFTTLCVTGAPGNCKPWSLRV

Regarding `Cc1cnc(-c2ccncc2)[nH]1`, in series [1], the “inhibition (INH)” value is on record as “Not Active”.

For the compound `N#Cc1nc(-c2ccncc2)[nH]c1C(N)=O`, the IC50 in series [2] is 0.5 µM. `NC(=O)c1nc(-c2ccncc2)[nH]c1C(N)=O`: at 20 µM the inhibition in series [1] was 14%. As to `O=[N+]([O-])c1c[nH]cn1`, the “inhibition (INH)” value in series [1] is given as “Not Active”. Moreover, in series [3], the pKa (commonly the negative logarithm of the acid dissociation constant) was 9. Take `Cc1cnc(-c2cccnc2)[nH]1`: the “inhibition (INH)” value in series [1] is recorded as “Not Active”. As for `N#Cc1nc(-c2ccncc2)[nH]c1C#N`, in series [2], the IC50 turned out to be 0.02 µM. Take `c1cnc2[nH]c(-c3ccncc3)nc2c1`: the “inhibition (INH)” value in series [1] is “Not Active”. On the same count and under the same terms, the same measure for `c1cc(-c2ncc[nH]2)ccn1`: “Not Active”. As for `O=C(O)c1nc(-c2cccnc2)[nH]c1C(=O)O`, the IC50 in series [2] stood at 1 µM. Regarding `COC(=O)c1nc(-c2cccnc2)[nH]c1C(=O)OC`, the “inhibition (INH)” value in series [1] is reported as “Not Active”. Turning to `Clc1nc(-c2cccnc2)[nH]c1Cl`, 20 µM produced 29% inhibition in series [1]. Take `N#Cc1nc(-c2cccnc2)[nH]c1C#N`: in series [2], the IC50 turned out to be 35 µM. Consider `COC(=O)c1nc(-c2ccncc2)[nH]c1C(=O)OC`, for which the “inhibition (INH)” value in series [1] was “Not Active”. The pKa in series [4] was 3.98; in series [3], 7.15. Regarding `c1cncc(-c2ncc[nH]2)c1`, in series [1], the “inhibition (INH)” value is reported as “Not Active”.

Turning to `Clc1cc2nc(-c3ccncc3)[nH]c2cc1Cl`, the IC50 in series [2] was 15 µM. The pKa in series [4] was determined as 3; in series [3], 9.33.

For `c1cc(-c2nc3cnccc3[nH]2)ccn1`, the IC50 in series [2] is 13 µM. In the case of `c1cncc(-c2nc3cccnc3[nH]2)c1`, the “inhibition (INH)” value in series [1] is reported as “Not Active”. In the case of `Clc1ccc2nc(-c3cccnc3)[nH]c2c1`, the “inhibition (INH)” value in series [1] is reported as “Not Active”. As to `Clc1ccc2[nH]c(-c3ccncc3)nc2c1`, the pKa in series [4] came out at 3.5; in series [3] it was 10. For the compound `O=[N+]([O-])c1cnc(-c2cccnc2)[nH]1`, the IC50 in series [2] is 1.3 µM. As to `N#Cc1cnc(-c2ccncc2)[nH]1`, the IC50 in series [2] came to 5.6 µM. On to `COC(=O)c1cnc(-c2ccncc2)[nH]1`, for which the inhibition (in general, the share of the control response that was lost under treatment) at 20 µM in series [1] stood at 10%. `O=C(O)c1cnc(-c2ccncc2)[nH]1` displayed an inhibition at 20 µM in series [1] of 34%. The same measure, in the same setting: as for `c1cncc(-c2nc3cnccc3[nH]2)c1`, the figure is 23%. Turning to `O=[N+]([O-])c1cnc(-c2ccncc2)[nH]1`, in series [2], the IC50 worked out at 0.35 µM. As for `c1ccc2[nH]c(-c3ccncc3)nc2c1`, in series [1], the “inhibition (INH)” value is “Not Active”. For the same compound, the pKa was 3.85 in series [4] and 10.9 in series [3]. As to `NC(=O)c1nc(-c2cccnc2)[nH]c1C(N)=O`, the “inhibition (INH)” value in series [1] is recorded as “Not Active”.

Consider `FC(F)(F)c1cnc(-c2cccnc2)[nH]1`, for which the IC50 in series [2] is 40 µM. In addition, the pKa in series [4] stood at 3.5; in series [3], 10.2. The like results for `FC(F)(F)c1cnc(-c2ccncc2)[nH]1` were, in that order, 2 µM, 3.76 and 9.73. As for `O=C(O)c1nc(-c2ccncc2)[nH]c1C(=O)O`, the IC50 in series [2] came to 5.8 µM. Same read-out and setting: the same measure for `Brc1nc(-c2cccnc2)[nH]c1Br`: 20 µM.
